High-throughput results deposited in PubChem BioAssay by several laboratories.
Yeast growth inh: yeast BB579 growth reduction in restrictive medium; S. cerevisiae BB579 growth, OD615, 48 h; inhibition, % at 10 µM; actives 0.51% (n = 140,000); AID 804;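 active = inhibition above a set limit, 3 SD over the mean compound inhibition, cut at about 44% in these data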
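System: Saccharomyces cerevisiae DeaD strain BB579, replicative lifespan model yeast | Buffer or medium: Restrictive glucose-based CSMM-D medium | Times: 4 h preincubation and 48 h exposure at 30 °C | Detection: OD615 turbidity measurement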
Yeast lifespan up: yeast lifespan extension | inhibition of the nicotinamide effect, % at 10 µM | S. cerevisiae growth with nicotinamide, OD615; deaD strain in restrictive glucose medium | actives 0.68% (n = 130,000);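 active = inhibition above a set limit, placed 3 SD over the median of all compounds, cut at about 26% in these data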
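Test system: DeaD-strain S. cerevisiae / Buffer or medium: restrictive glucose medium / Also added: nicotinamide 1.5 mM / Doses: one concentration, 10 µM, DMSO 0.25% / Schedule: 48 h at 30 °C / Signal: OD615 measurement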
S1P3 antagonist: blocks the human S1P3 receptor; inhibition, % at 4.98 µM; CHO S1P3 NFAT-BLA reporter, FRET fluorescence, antagonist mode; Q99500; actives 0.27% (n = 170,000);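 active = inhibition above the plate cutoff, the mean inhibition of test wells on that plate plus 3 SD, cut at about 28% in these data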;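 also: cells challenged with S1P at its EC80 of 0.8 µM; blue over green emission ratio from cleaved BLA substrate after 4 h stimulation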
Target sequence (Q99500 whole entry, looked up): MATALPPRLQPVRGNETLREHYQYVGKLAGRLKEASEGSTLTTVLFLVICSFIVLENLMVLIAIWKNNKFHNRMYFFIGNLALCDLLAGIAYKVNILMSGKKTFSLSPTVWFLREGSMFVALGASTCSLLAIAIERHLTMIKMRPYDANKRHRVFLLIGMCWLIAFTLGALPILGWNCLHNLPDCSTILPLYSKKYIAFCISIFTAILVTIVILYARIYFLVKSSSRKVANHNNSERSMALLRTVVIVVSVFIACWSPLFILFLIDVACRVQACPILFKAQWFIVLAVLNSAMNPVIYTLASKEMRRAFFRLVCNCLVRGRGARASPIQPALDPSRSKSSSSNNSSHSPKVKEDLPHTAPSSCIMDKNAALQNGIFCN
Hits are given with their value; i = inactive; nt = not tested or not shown. Hits are enriched below; roughly 0.98% of the tested compounds scored in any of these assays.

SMILES | Yeast growth inh | Yeast lifespan up | S1P3 antagonist
O=[N+]([O-])c1cccc(N/N=C/c2cc([N+](=O)[O-])ccc2O)c1 | nt | nt | i
Cn1c(C(=O)O)cc2cc(F)ccc21 | nt | nt | i
O=CC1=C(N2CCOCC2)/C(=C/c2ccc(Cl)cc2)CC1 | nt | nt | i
O=C(O)C1C2C=CC(O2)C1C(=O)NC1CCCc2ccccc21 (stereo unspecified) | 77 | i | i
CCC1=[N+](CC(=O)c2ccc(C)cc2)CCn2cccc21 | nt | nt | i
O=c1oc2ccccc2cc1-c1cn2cccnc2n1 | 53 | i | i
N#Cc1c(N)c(C(=O)c2ccccc2)n2c1CCC2 | i | i | i
CCCCCCOc1ccc(C(CC(N)=O)C(=O)O)cc1 (stereo unspecified) | nt | nt | i
CC(=O)N1CCN(C(=O)CCc2nc3sc4c(c3c(=O)[nH]2)CCCC4)CC1 | i | i | i
CCCCn1cnc(C(=O)OCC)c1N | i | i | i
C=CCN=C(C)C1=C(O)CCC1=O | i | i | nt
CCC(=O)Nc1cc(NC(=O)CSc2ncc(-c3ccc(F)cc3)n2Cc2ccco2)ccc1C | i | i | i
O=C(Cc1cccs1)NNC(=S)NC(=O)c1ccccc1 | 86 | i | i
O=C1C(Cc2c[nH]c3ccccc23)NC(=S)N1C1CCCCC1 (stereo unspecified) | nt | nt | i
COc1ccc2c(c1)c(CCN1C(=O)c3ccccc3C1=O)cn2C(=O)c1ccco1 | i | i | 55
Cc1ccc(-n2nc(C)c3c2OC(N)=C(C#N)C3c2ccco2)cc1 (stereo unspecified) | i | i | i
O=[N+]([O-])c1ccc(Cl)c(S(=O)(=O)N2CCCCCC2)c1 | 57 | i | i
O=[N+]([O-])c1cc(S(=O)(=O)C(F)(F)F)ccc1Sc1nc2ccccc2[nH]1 | i | 39 | nt
O=C(NCc1ccc(Cl)cc1)C1CCC(CNc2c(N3CCOCC3)c(=O)c2=O)CC1 (stereo unspecified) | nt | nt | i
COC(=O)CCc1c(C)c(C#N)c2nc3ccccc3n2c1N1CCCC1 | i | i | i
CC1=NN(Cc2ccccc2)C(=O)C1C(c1ccc(Cl)cc1)C(C#N)C#N (stereo unspecified) | i | 41 | i
Cc1[nH]c(=O)[nH]c(=O)c1S(=O)(=O)N1CCCC(C(=O)NCCC2=CCCCC2)C1 (stereo unspecified) | nt | nt | i
CN(C)CCNC(=O)C(=O)NCC1OCCN1S(=O)(=O)c1ccc2c(c1)OCCO2 (stereo unspecified) | nt | nt | i
O=C(CCl)N1c2ccccc2OCC1c1ccccc1 (stereo unspecified) | i | 47 | i
CC1CN(S(=O)(=O)c2ccc(C(=O)Nc3nnc(-c4ccc5c(c4)CCCC5)o3)cc2)CC(C)O1 (stereo unspecified) | i | i | 84
SMILES | Yeast growth inh | Yeast lifespan up | S1P3 antagonist
NS(=O)(=O)c1cccc(NC(=O)COC(=O)CC2CC3CCC2C3)c1 (stereo unspecified) | nt | nt | i
CC(C)=C(C#N)c1nc2ccccc2s1 | i | i | i
COc1ccc(S(=O)(=O)Nc2ccc(S(=O)(=O)N(C)C)cc2)cc1[N+](=O)[O-] | i | i | i
Cc1cc(NS(=O)(=O)c2ccc(CC(C)C)cc2)no1 | i | 50 | nt
c1ccc(-c2cccc(-c3ccccn3)n2)nc1 | 99 | i | i
CC(C)(C)n1cnnc1Sc1ncccc1[N+](=O)[O-] | nt | nt | i
Cc1cc2c(cc(C(=O)O)n2C)s1 | 56 | i | i
CC(C)C(=O)NNC(=O)c1c(O)c2ccccc2[nH]c1=O | nt | nt | i
Cc1cc(C(=O)CSc2nc3ccccc3n2CCC#N)c(C)n1Cc1cccs1 | i | i | nt
COC(=O)c1cc(NS(=O)(=O)c2ccc(NC(C)=O)cc2)ccc1Cl | nt | nt | i
Cn1c(=O)c(=O)n(C)c2cc(S(=O)(=O)N3CCN(Cc4ccccc4)CC3)ccc21 | i | 88 | i
NNC(=O)c1cccc(COc2ccccc2Br)c1 | i | i | nt
COC(=O)c1ccc(/C(O)=C(\C#N)c2nc3ccccc3s2)cc1 | i | 31 | i
COc1ccc(/C=C2\CCCC(C(=O)C(F)(F)F)=C2O)cc1 | i | i | nt
CCOC(=O)c1c(NCC2CCCO2)c2ccccc2[nH]c1=O (stereo unspecified) | i | i | nt
CCOc1ccccc1-n1c(=S)sc2c(=O)n(-c3ccc(C)cc3)c(=S)[nH]c21 | nt | nt | i
C/C(=N\N=C\c1ccccc1F)c1nnn(-c2nonc2N)c1C | i | i | i
CCOC(=O)c1oc2cc(C)cc(O)c2c(=O)c1-c1csc(C)n1 | i | i | nt
Cc1c(C(C)(C)C)c(C=S)n2ccccc12 | i | i | nt
CC(C)OC(=O)/C(=C\c1ccccc1)NC(=O)c1ccccc1 | nt | nt | i
COc1ccc(N2C(=O)CC(NNc3ncc(Cl)cc3Cl)C2=O)cc1 (stereo unspecified) | nt | nt | i
c1ccc(-c2csc3ncnc(NCCCN4CCOCC4)c23)cc1 | i | nt | nt
Cc1cc(=O)[nH]c(-n2nc(C)cc2C)n1 | 81 | i | i
NNC(=O)c1cccc(COc2ccc3c(c2)CCC3)c1 | 51 | i | i
CCN(CC)C(=O)C1CCCN(Cc2sccc2C)C1 (stereo unspecified) | i | i | nt
SMILES | Yeast growth inh | Yeast lifespan up | S1P3 antagonist
O=C(N/N=C/c1coc2ccccc2c1=O)c1cn(-c2ccccc2)nc1-c1ccc(F)cc1 | i | 29 | i
COc1ccc(-c2n[nH]c(C(F)(F)F)c2-c2cc3ccccc3o2)c(O)c1 | 100 | i | nt
CCOc1cc([N+](=O)[O-])cc(/C=C2/NC(=O)N(Cc3ccccc3F)C2=O)c1O | nt | nt | i
COC(=O)c1c(N2C(=O)Nc3ccccc3N2O)sc(C)c1C | nt | nt | i
CCn1c(NCc2ccccc2NS(=O)(=O)c2ccc(C)cc2)nc2ccccc21 | i | i | i
O=C(NCC1CCCO1)c1c(O)c2ccccc2[nH]c1=O (stereo unspecified) | i | 57 | i
Cn1c(=O)c(=O)n(C)c2cc(S(=O)(=O)N3CC(=O)N(CCc4ccccc4)C(=O)C3)ccc21 | nt | nt | i
Cc1cc(C)nc(N/N=C/C2=C(N3CCOCC3)C(=C\c3ccc(Cl)cc3)/CC2)n1 | 52 | i | i
Cc1ccc(N=N/C(=C\O)C(=O)c2ccncc2)cc1 | i | i | nt
C/C=C/C(=O)OCC(=O)Nc1cccc(S(=O)(=O)NC2=NCCCCC2)c1 | nt | nt | i
O=C(N/N=C/c1cccc(F)c1)c1c(O)c2ccccc2[nH]c1=O | i | 52 | i
CCN(CC)c1ccc(/C=C/c2nc3ccccc3s2)cc1 | i | i | nt
CCc1nc(SCC(=O)c2ccc3c(c2)OCCO3)c2ccccc2n1 | i | 147 | nt
CCC1(c2ccccc2)NC(=S)N(c2cccc(C)c2C)N1 (stereo unspecified) | i | i | i
CCOc1ccc(N(CC(=O)NC2CCCC(C)C2C)S(=O)(=O)c2c(C)noc2C)cc1 (stereo unspecified) | i | i | i
O=C(COC(=O)c1sc2cc(Cl)ccc2c1Cl)Nc1ncc(Cl)cc1Cl | nt | nt | i
Fc1ccc2nc3[nH]c4ccccc4c3nc2c1 | 63 | i | i
CC1=NNC(=O)C1C(c1ccc(Cl)cc1)C(C#N)C#N (stereo unspecified) | nt | nt | i
O=C(NCCNCCO)c1c(O)c2cccc3c2n(c1=O)CCC3 | i | 33 | i
O=C(Nc1ccccc1-c1nc2ccccc2[nH]1)c1ccc(S(=O)(=O)N2CCCCC2)cc1 | i | 42 | nt
CN1CCN(S(=O)(=O)c2cc([N+](=O)[O-])ccc2Cl)CC1 | nt | nt | i
Cc1noc(C)c1N=Nc1ccccc1C(=O)O | nt | nt | i
O=C1c2ccccc2-c2ncnc3cccc1c23 | nt | nt | i
COC(=O)c1ccc(CC(=O)c2nc3ccccc3s2)cc1 | i | i | i
Cn1c(=O)n(C)c2cc(/C=N/N=C3/NC(=O)C(CC(=O)O)S3)ccc21 (stereo unspecified) | nt | nt | i
